Source: PubChem BioAssay
ABCB1 block – ABCB1 efflux pump inhibitors, primary screen, cell-based, multiplex, flow cytometry, ABCG2 counter-screen | CCRF-Adr cells, JC-1 efflux | inhibition, % at 6.6 µM | hit rate 0.067% among 190,000; in the data active = inhibition above about 40%;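 also: 0% = vehicle and 100% = reference inhibitor; higher value means more JC-1 retained so stronger ABCB1 efflux block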
FLuc act counter – FLuc activators, initial screening, artefact control for FLuc-dependent activation tests, biochemical, ATPlite luminescence | activation factor at 10 µM | Luciferin 4-monooxygenase (Photinus pyralis), P08659 | AID 1027, 2008 | ATPlite luciferase biochemical, 10 min; 0 = ATP-free wells, 1 = DMSO control | 200,000 tested, under 10 active;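 active = luciferase activation factor, scaled between plate controls, of at least 2 with compound at 10 µM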
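Assay system – cell-free luciferase reagent · Medium – PBS-based ATP solution · Dosing – test compounds dosed from 2 mM stocks in 100% DMSO · Timing – 10 min, room temperature · Technique – light output (luminescence) · Measure – luminescence gain marking luciferase activators · Controls – No-ATP low control, compound-free enzyme-plus-ATP high control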
ABCG2 block – ABCG2 efflux pump inhibitors, primary screen, multiplex with ABCB1, IgMXP3 cells, flow cytometry. hit rate 0.1% among 190,000. JC-1 efflux. inhibition, % at 6.6 µM;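 active = inhibition above 80%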;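 also: 0% = DMSO and 100% = nicardipine control wells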
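Times: 10 min at 25 °C | Test system: Two drug-resistant human cell lines, ABCG2 and ABCB1 | Quantity: 3 million cells/mL final, two lines in 1:1 ratio | Signal: Flow cytometry, 530 nm JC-1 signal | Dosing: Compound at 6.6 µM | Controls: Nicardipine and DMSO wells | Reagent: JC-1 as fluorescent efflux pump substrate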
Measles CPE – compounds protecting cells from measles virus cytopathic effect, primary screen, measles RdRp inhibitor project, single point, MLSMR library, absorbance; Measles virus-infected cells, CPE protection; protection (pct of control), % at 4 µM; hit rate 1.5% among 140,000; AID 841, 2007; in the data active = protection mostly above about 24%, no sharp cut-off; inactive = mostly below about 26%
Redox H2O2 prof – compounds producing H2O2 with reducing agent – biochemical, NIH compound library profiling, artefact control for MLSCN library redox annotation, primary screen; hit rate 0.03% among 200,000; activation, % at 10 µM; DTT-dependent redox cycling H2O2, phenol red/HRP absorbance; 100% = 100 µM peroxide control, 0% = buffer; AID 878, 2007;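 active = activation of at least 50% relative to the plate's high and low controls in the primary single-dose screen; inactive = activation below 50%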;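 also: compound incubated with DTT at 0.8 mM final as the reducing agent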
FLuc inh counter – firefly luciferase enzyme inhibitors, primary screen, artefact control for luciferase-based inhibitor screens, biochemical, luminescence, ATPLite. Luciferin 4-monooxygenase (Photinus pyralis), P08659. 10 min. inhibition, % at 10 µM. hit rate 1.5% among 200,000;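 active = inhibition above about 50% when tested at 10 µM, limit read from the data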
Active calls of the source: *; . = no result given. The list is not random: actives were taken first. Their share in the collection is about 2.7%.

SMILES	ABCB1 block	FLuc act counter	ABCG2 block	Measles CPE	Redox H2O2 prof	FLuc inh counter
O=c1c2cc(-c3ccccc3)sc2nc2n1CCC2	0.2	0.3	2.3	.	0.1	67.9*
CCN(CCNC(=O)C1CCN(S(=O)(=O)CC)CC1)c1ccccc1	0.7	1.1	5.8	59.8*	0.2	-8.4
CCOc1ccc2c(c1)C(=NNC(=O)c1ccncc1)c1cc(OCC)ccc1-2	0.0	1.1	-0.4	3.0	4.3	-6.5
CC1(C)NC(=O)N(CCCOc2ccc(Br)cc2Cl)C1=O	0.3	0.8	1.4	56.8*	1.3	18.2
CCOc1cc(NC(=S)NCCCN2CCOCC2)c(OCC)cc1NC(=O)c1cccs1	0.7	1	4.9	.	1.9	-1.5
Nc1c(Cl)ncnc1N/N=C/c1ccccn1	1.2	0.6	-0.3	7.5	0.1	36.9
O=C(Nc1ccc2cn[nH]c2c1)c1ccccc1F	-0.2	0.5	19.1	2.4	-0.3	52.9*
C/C(=N\Nc1nc2ccccc2[nH]1)c1ccc(N2CCOCC2)cc1	-0.1	0.1	2.0	.	0.2	94.5*
COc1ccc(CCNC(=O)CN(C)S(=O)(=O)c2ccc(Br)s2)cc1OC	1.4	1	10.8	4.2	-0.4	-2.3
O=C(CCNc1cc(Cl)cc(Cl)c1)c1cccs1	0.5	1	11.8	45.2*	-7.3	-1.8
COc1ccc([N+](=O)[O-])cc1NC(=S)NC(NC(=O)C(c1ccccc1)c1ccccc1)C(Cl)(Cl)Cl (configuration not stated)	-0.2	1	-0.6	77.3*	0.3	-0.7
c1csc(-c2cn3ccc4ccccc4c3n2)c1	-2.0	0.5	21.9	.	0.8	53.1*
Cc1c(O)ccc2c3c(c(=O)oc12)CCCC3	0.1	1	1.0	6.0	1.0	-2.5
CSc1ccccc1C(=O)C1CCCN(S(=O)(=O)c2c(C)noc2C)C1 (configuration not stated)	1.9	1	3.2	.	-0.7	4.5
Cc1ccc(N2C(=O)CC(NNc3nc4ccccc4s3)C2=O)cc1 (configuration not stated)	0.9	1.1	15.4	47.8*	-0.9	-7.2
Cc1csc(Nc2ccc(Cl)cc2)n1	-0.2	0.9	2.7	.	0.5	8.1
Brc1ccc(-c2nc3ccccc3s2)s1	-0.6	0.4	-2.9	27.7	3.6	64.5*
C/C(=N/OC(=O)c1c(F)cccc1F)c1nccs1	-0.3	0.2	-0.8	2.9	1.1	81.0*
Cc1ccc(-c2nc(C3CCCN(S(=O)(=O)c4ccc(C(F)(F)F)cc4)C3)no2)cc1 (configuration not stated)	0.4	1	1.1	30.6*	-1.2	-3.1
CCCCSc1n[nH]c(N)n1	0.1	1.1	1.1	12.0	-0.7	-6.5
Cc1ccc(/C=C/C(=O)c2c(C)nc3ccccn23)cc1	1.4	0.5	7.4	24.3	-7.4	54.0*
COc1ccc([N+](=O)[O-])cc1NC(=O)Cc1noc2ccccc12	0.3	1.1	2.6	.	-1.2	-7.0
CCN1C(=O)C2C(C1=O)N1C(c3cccs3)C3C(=O)N(CC)C(=O)C3N1C2c1cccs1 (configuration not stated)	0.1	1	0.3	9.7	2.5	-2.1
CCC1SC2=NC(C)=C(C(=O)OCC(C)C)C(/C=C/c3ccccc3OC)N2C1=O (configuration not stated)	6.8	1	10.5	7.4	2.9	-2.0
c1ccc(-c2ncc(CSc3nncn3-c3ccccc3)s2)cc1	1.0	1	3.9	22.9	0.8	-0.7
COc1ccc(/C=N/NC(=O)Cc2cc(OC)c(OC)cc2[N+](=O)[O-])cc1	-0.1	1.1	-0.1	17.0	0.5	-5.5
